Measurements from ChEMBL document CHEMBL1156688, “Synthesis and biological activities of a series of 4,5-diaryl-3-hydroxy-2(5H)-furanones” (Eur J Med Chem, 2008).

Tests used:
[1] = DPPH radical scavenging activity assessed as ratio of drug concentration to DPPH concentration producing 50% decrease in DPPH after 5 mins; format: functional
Method in brief: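 DPPH decay was followed spectrophotometrically at 515 nm, read every 0.02 min, starting from about […] DPPH. ECR50 is the ratio of antioxidant to DPPH concentration giving a 50% fall in DPPH; the methods state 6 min of reaction. Trolox and ascorbic acid served as references.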

[2] = Antioxidant activity assessed as inhibition of peroxynitrite-induced evans blue bleaching at 50 uM; format: functional; parameters: scale not given: the % may be the effect or the level left
Method in brief: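 Room-temperature assay in 50 mM phosphate-buffered saline, pH 7.4, containing 0.1 mM diethylenetriaminepentaacetic acid, 90 mM NaCl and 5 mM KCl. Test compound, Evans Blue ([…] as printed) and peroxynitrite ([…] as printed) were mixed rapidly. Bleaching was read at 608 nm. Blanks held DMF alone or peroxynitrite degraded for 5 min.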

[3] = target: T1, Polyunsaturated fatty acid 5-lipoxygenase (Homo sapiens) (UniProt P09917); experiment: Inhibition of 5LOX in human whole blood assessed as inhibition of calcium ionophore A-stimulated 5-HETE production at 10 uM; format: tissue-based; parameters: scale not given: the % may be the effect or the level left
T1 sequence (whole entry): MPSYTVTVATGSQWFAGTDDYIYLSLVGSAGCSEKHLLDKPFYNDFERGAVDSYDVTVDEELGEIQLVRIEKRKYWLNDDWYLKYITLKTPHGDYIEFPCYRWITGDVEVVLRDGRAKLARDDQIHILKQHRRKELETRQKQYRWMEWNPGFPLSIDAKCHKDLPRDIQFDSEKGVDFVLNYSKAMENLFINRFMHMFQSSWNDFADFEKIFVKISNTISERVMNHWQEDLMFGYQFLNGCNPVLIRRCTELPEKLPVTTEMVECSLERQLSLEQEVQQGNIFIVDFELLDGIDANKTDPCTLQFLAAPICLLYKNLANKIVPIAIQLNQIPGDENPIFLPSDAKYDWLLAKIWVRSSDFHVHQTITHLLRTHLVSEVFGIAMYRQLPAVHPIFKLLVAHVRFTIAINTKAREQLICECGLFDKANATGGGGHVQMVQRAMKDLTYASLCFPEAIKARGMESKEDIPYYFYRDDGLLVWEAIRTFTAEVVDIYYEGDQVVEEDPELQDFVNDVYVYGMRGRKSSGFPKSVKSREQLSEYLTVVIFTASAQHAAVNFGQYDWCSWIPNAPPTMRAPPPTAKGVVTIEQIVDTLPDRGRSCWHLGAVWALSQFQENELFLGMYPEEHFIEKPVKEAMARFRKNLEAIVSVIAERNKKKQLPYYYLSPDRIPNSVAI
Method in brief: (§1)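 Fresh heparinized blood from normal volunteers, in 1 mL aliquots, was preincubated 15 min at 37 °C with compound or DMSO vehicle. It was then stimulated with calcium ionophore A23187 for 30 min at 37 °C. Eicosanoids were extracted into ethyl acetate, dried under nitrogen and redissolved in mobile phase. 5-HETE was quantified by reversed-phase HPLC with UV detection.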

[4] = target: Human immunodeficiency virus type 1 integrase (Human immunodeficiency virus 1, UniProt Q7ZJM1); experiment: Inhibition of HIV1 integrase
Chain of Human immunodeficiency virus type 1 integrase (Q7ZJM1 whole entry): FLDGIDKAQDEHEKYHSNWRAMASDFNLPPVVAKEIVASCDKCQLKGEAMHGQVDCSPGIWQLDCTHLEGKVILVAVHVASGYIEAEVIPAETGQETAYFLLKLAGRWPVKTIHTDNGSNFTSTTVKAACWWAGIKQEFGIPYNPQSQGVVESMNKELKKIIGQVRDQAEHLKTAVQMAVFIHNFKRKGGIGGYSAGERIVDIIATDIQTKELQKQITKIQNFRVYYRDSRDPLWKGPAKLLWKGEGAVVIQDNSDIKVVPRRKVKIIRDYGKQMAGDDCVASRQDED
Method in brief: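 Wild-type HIV-1 integrase (1 pmol) was tested in a 3′-processing reaction with 0.025 pmol labelled U5A/U5B double-stranded DNA substrate. Buffer was 20 mM Hepes pH 7.2, 10 mM MgCl2, 25 mM NaCl and 1 mM DTT. Oligonucleotides were gel-purified on 18% denaturing acrylamide/urea.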

[5] = target: Prostaglandin G/H synthase 1 (Homo sapiens) (UniProt P23219); experiment: Inhibition of COX1 at 100 uM
[6] = target: T1, Polyunsaturated fatty acid 5-lipoxygenase (Homo sapiens); experiment: Inhibition of 5LOX in human whole blood assessed as inhibition of calcium ionophore A-stimulated 5-HETE production at 100 uM; format: tissue-based; parameters: scale not given: the % may be the effect or the level left; method in brief: as §1
PC-3 [7] = experiment: Antiproliferative activity against human PC3 cells at 10 uM after 72 hrs by MTT assay; format: functional; settings: PC-3, 72 h
Method in brief: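 PC3 cells were grown in RPMI 1640 with 10% fetal calf serum at 37 °C under 5% CO2. They were plated at 1.8 × 10^4 cells/well and grown 3 days, then serum-starved 24 h to synchronize. Compounds were added in medium with less than 0.1% DMSO. Growth was estimated by colorimetric MTT after 72 h.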

PC-3 [8] = experiment: Antiproliferative activity against human PC3 cells after 72 hrs by MTT assay; settings: PC-3, 72 h

| Compound | Activity [3] [%] | IC50 [4] [µM] | inhibition [5] [%] | Activity [6] [%] | IC50 (PC-3 [8]) [µM] | Ratio [1] | Activity [2] [%] | inhibition at 10 µM (PC-3 [7]) [%] |
| --- | --- | --- | --- | --- | --- | --- | --- | --- |
| O=C1O[C@H]([C@@H](O)CO)C(O)=C1O | – | – | – | – | – | 0.26 | 83.6 | – |
| O=C1OC(c2cc(OCc3ccccc3)cc(OCc3ccccc3)c2)C(c2ccc(F)cc2)=C1O (configuration not stated) | 0 | 30 | – | – | – | – | 0 | – |
| O=C1OC(c2ccc(F)cc2)C(c2ccc(O)cc2)=C1O (configuration not stated) | 0 | > 300 | 16.4 | 16.4 | – | 0.27 | 46.5 | – |
| O=C1OC(c2ccc(O)cc2)C(c2ccc(O)cc2)=C1O (configuration not stated) | 0 | 220 | – | 27.8 | – | 0.32 | 44.9 | 0 |
| O=C1OC(c2cc(OCc3ccccc3)cc(OCc3ccccc3)c2)C(c2ccc(O)cc2)=C1O (configuration not stated) | 32 | > 300 | – | – | – | 0.65 | 10.4 | – |
| Cc1c(C)c2c(c(C)c1O)CCC(C)(C(=O)O)O2 (configuration not stated) | – | – | – | – | – | 0.26 | 90 | – |
| O=C1OC(c2ccc(O)c(O)c2)C(c2ccc(O)cc2)=C1O (configuration not stated) | 35.4 | 9.2 | – | 79.5 | – | 0.25 | 92 | 20 |
| O=C1OC(c2ccc(O)cc2)C(c2ccc(F)cc2)=C1O (configuration not stated) | 0 | 300 | – | 0 | – | – | 0 | 31 |
| O=C1OCC(c2ccc(O)cc2)=C1O | – | 3.6 | – | – | – | – | – | – |

Further lines, with some results ahead:

| Activity [3] [%] | IC50 [4] [µM] | inhibition [5] [%] | Activity [6] [%] | IC50 (PC-3 [8]) [µM] | Compound | Ratio [1] | Activity [2] [%] | inhibition at 10 µM (PC-3 [7]) [%] |
| --- | --- | --- | --- | --- | --- | --- | --- | --- |
| 12.7 | 1 | – | – | – | O=C1OC(c2ccc(OCc3ccccc3)c(OCc3ccccc3)c2)C(c2ccc(O)cc2)=C1O (configuration not stated) | 0.71 | 4.9 | – |
| 0 | 10 | – | – | – | O=C1OC(c2ccc(OCc3ccccc3)c(OCc3ccccc3)c2)C(c2ccc(F)cc2)=C1O (configuration not stated) | – | 0 | – |
| 0 | > 300 | – | – | – | O=C1OC(c2ccc(OCc3ccccc3)cc2)C(c2ccc(F)cc2)=C1O (configuration not stated) | – | 0 | – |
| 0 | 22 | – | 11.6 | – | O=C1OC(c2cc(O)cc(O)c2)C(c2ccc(O)cc2)=C1O (configuration not stated) | 0.47 | 33.1 | 39 |
| 0 | 92 | – | 10.7 | – | O=C1OC(c2cc(O)cc(O)c2)C(c2ccc(F)cc2)=C1O (configuration not stated) | – | 40.9 | 0 |
| – | – | – | – | 48 | Cc1ccc(-c2cc(C(F)(F)F)nn2-c2ccc(S(N)(=O)=O)cc2)cc1 [CELECOXIB] | – | – | – |
| 0 | > 300 | 32.9 | 18.6 | – | O=C1OC(c2ccccc2)C(c2ccc(O)cc2)=C1O (configuration not stated) | 0.49 | 29.4 | – |
| 0 | > 300 | – | – | – | O=C1OC(c2ccc(OCc3ccccc3)cc2)C(c2ccc(O)cc2)=C1O (configuration not stated) | 0.3 | 0 | – |
